# Experiments:
# Format in all cases: functional
# [1] = system: Candida albicans; assay: Potentiation of anidulafungin-induced antibiofilm activity against Candida albicans ATCC 10231 at 0.1 uM to 100 mM after 48 hrs by XTT reduction assay relative to control; parameters: scale not given: the % may be the effect or the level left
# Method in brief: (§1)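 Biofilms grown on sterilized PVC disks: 1·10^6 cfu/ml Candida cells adhered for 1.5 h at 37 °C with shaking, washed with PBS, then matured 48 h at 37 °C in RPMI 1640 (MOPS, pH 7). Preformed biofilms were washed and exposed to drug, alone or in two-dimensional checkerboard combination, in RPMI 1640 for 24 h at 37 °C on a rocker.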
# [2] = system: Meyerozyma guilliermondii; assay: Antibiofilm activity against Candida guilliermondii a83 at 0.1 uM to 100 mM after 48 hrs by XTT reduction assay relative to control; parameters: scale not given: the % may be the effect or the level left; method in brief: as §1
# [3] = system: Candida albicans; assay: Antibiofilm activity against Candida albicans ATCC 10231 by two dimensional checkerboard dilution method; method in brief: as §1
# [4] = system: Candida albicans; assay: Antibiofilm activity against Candida albicans ATCC 10231 by two dimensional checkerboard dilution method in presence of anidulafungin; method in brief: as §1
# [5] = system: Candida albicans; assay: Antibiofilm activity against Candida albicans ATCC 90028 by two dimensional checkerboard dilution method in presence of anidulafungin; method in brief: as §1
# [6] = system: Candida albicans; assay: Antibiofilm activity against Candida albicans ATCC 24433 by two dimensional checkerboard dilution method; method in brief: as §1
# [7] = system: Candida albicans; assay: Antibiofilm activity against Candida albicans ATCC 24433 by two dimensional checkerboard dilution method in presence of anidulafungin; method in brief: as §1
# [8] = system: Candida albicans; assay: Antibiofilm activity against Candida albicans 17a18 by two dimensional checkerboard dilution method; method in brief: as §1
# [9] = system: Candida albicans; assay: Antibiofilm activity against Candida albicans 17a18 by two dimensional checkerboard dilution method in presence of anidulafungin; method in brief: as §1
# [10] = system: Nakaseomyces glabratus; assay: Antibiofilm activity against Candida glabrata ATCC 15126 by two dimensional checkerboard dilution method; method in brief: as §1
# [11] = system: Nakaseomyces glabratus; assay: Antibiofilm activity against Candida glabrata ATCC 15126 by two dimensional checkerboard dilution method in presence of anidulafungin; method in brief: as §1
# [12] = system: Nakaseomyces glabratus; assay: Antibiofilm activity against Candida glabrata 18a10 by two dimensional checkerboard dilution method; method in brief: as §1
# [13] = system: Nakaseomyces glabratus; assay: Antibiofilm activity against Candida glabrata 18a10 by two dimensional checkerboard dilution method in presence of anidulafungin; method in brief: as §1
# [14] = system: Meyerozyma guilliermondii; assay: Antibiofilm activity against Candida guilliermondii ATCC 6260 by two dimensional checkerboard dilution method; method in brief: as §1
# [15] = system: Meyerozyma guilliermondii; assay: Antibiofilm activity against Candida guilliermondii ATCC 6260 by two dimensional checkerboard dilution method in presence of anidulafungin; method in brief: as §1
# [16] = system: Meyerozyma guilliermondii; assay: Antibiofilm activity against Candida guilliermondii a83 by two dimensional checkerboard dilution method; method in brief: as §1
# [17] = system: Meyerozyma guilliermondii; assay: Antibiofilm activity against Candida guilliermondii a83 by two dimensional checkerboard dilution method in presence of anidulafungin; method in brief: as §1
# [18] = system: Meyerozyma guilliermondii; assay: Antibiofilm activity against Candida guilliermondii a410 by two dimensional checkerboard dilution method; method in brief: as §1
# [19] = system: Meyerozyma guilliermondii; assay: Antibiofilm activity against Candida guilliermondii a410 by two dimensional checkerboard dilution method in presence of anidulafungin; method in brief: as §1
# [20] = system: Candida albicans; assay: Potentiation of anidulafungin-induced antibiofilm activity against Candida albicans ATCC 10231 assessed as anidulafungin-fractional inhibitory concentration index by two dimensional checkerboard dilution method
# Method in brief: (§2)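 Biofilms grown on PVC disks: 1·10^6 cfu/ml in RPMI 1640 (MOPS, pH 7), 1.5 h adhesion at 37 °C with shaking, PBS wash, 48 h maturation at 37 °C. Preformed biofilms exposed 24 h at 37 °C to anidulafungin/NSAID checkerboard combinations in RPMI. XTT-menadione reduction read at 490 nm. SMIC = 50% metabolic reduction versus drug-free control. Triplicate runs on different days; FIC index calculated.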
# [21] = system: Candida albicans; assay: Antibiofilm activity against Candida albicans ATCC 90028 assessed as fractional inhibitory concentration by two dimensional checkerboard dilution method in presence of anidulafungin; method in brief: as §2
# [22] = system: Candida albicans; assay: Potentiation of anidulafungin-induced antibiofilm activity against Candida albicans ATCC 90028 assessed as anidulafungin-fractional inhibitory concentration index by two dimensional checkerboard dilution method; method in brief: as §2
# [23] = system: Candida albicans; assay: Antibiofilm activity against Candida albicans ATCC 24433 assessed as fractional inhibitory concentration by two dimensional checkerboard dilution method in presence of anidulafungin; method in brief: as §2
# [24] = system: Candida albicans; assay: Antibiofilm activity against Candida albicans 17a18 assessed as fractional inhibitory concentration by two dimensional checkerboard dilution method in presence of anidulafungin; method in brief: as §2
# [25] = system: Candida albicans; assay: Potentiation of anidulafungin-induced antibiofilm activity against Candida albicans 17a18 assessed as anidulafungin-fractional inhibitory concentration index by two dimensional checkerboard dilution method; method in brief: as §2
# [26] = system: Nakaseomyces glabratus; assay: Potentiation of anidulafungin-induced antibiofilm activity against Candida glabrata ATCC 15126 assessed as anidulafungin-fractional inhibitory concentration index by two dimensional checkerboard dilution method; method in brief: as §2
# [27] = system: Nakaseomyces glabratus; assay: Antibiofilm activity against Candida glabrata 18a10 assessed as fractional inhibitory concentration by two dimensional checkerboard dilution method in presence of anidulafungin; method in brief: as §2
# [28] = system: Nakaseomyces glabratus; assay: Potentiation of anidulafungin-induced antibiofilm activity against Candida glabrata 18a10 assessed as anidulafungin-fractional inhibitory concentration index by two dimensional checkerboard dilution method; method in brief: as §2
# [29] = system: Meyerozyma guilliermondii; assay: Potentiation of anidulafungin-induced antibiofilm activity against Candida guilliermondii ATCC 6260 assessed as anidulafungin-fractional inhibitory concentration index by two dimensional checkerboard dilution method; method in brief: as §2
# [30] = system: Meyerozyma guilliermondii; assay: Antibiofilm activity against Candida guilliermondii a83 assessed as fractional inhibitory concentration by two dimensional checkerboard dilution method in presence of anidulafungin; method in brief: as §2
# [31] = system: Meyerozyma guilliermondii; assay: Potentiation of anidulafungin-induced antibiofilm activity against Candida guilliermondii a83 assessed as anidulafungin-fractional inhibitory concentration index by two dimensional checkerboard dilution method; method in brief: as §2
# [32] = system: Meyerozyma guilliermondii; assay: Antibiofilm activity against Candida guilliermondii a410 assessed as fractional inhibitory concentration by two dimensional checkerboard dilution method in presence of anidulafungin; method in brief: as §2
# [33] = system: Meyerozyma guilliermondii; assay: Potentiation of anidulafungin-induced antibiofilm activity against Candida guilliermondii a410 assessed as anidulafungin-fractional inhibitory concentration index by two dimensional checkerboard dilution method; method in brief: as §2
# [34] = system: Nakaseomyces glabratus; assay: Antibiofilm activity against Candida glabrata ATCC 15126 at 0.1 uM to 100 mM after 48 hrs by XTT reduction assay relative to control; parameters: scale not given: the % may be the effect or the level left; method in brief: as §1
# [35] = system: Candida albicans; assay: Antibiofilm activity against Candida albicans 17a18 at 0.1 uM to 100 mM after 48 hrs by XTT reduction assay relative to control; parameters: scale not given: the % may be the effect or the level left; method in brief: as §1
# [36] = system: Meyerozyma guilliermondii; assay: Potentiation of anidulafungin-induced antibiofilm activity against Candida guilliermondii a410 at 0.1 uM to 100 mM after 48 hrs by XTT reduction assay relative to control; parameters: scale not given: the % may be the effect or the level left; method in brief: as §1
# [37] = system: Meyerozyma guilliermondii; assay: Potentiation of anidulafungin-induced antibiofilm activity against Candida guilliermondii ATCC 6260 at 0.1 uM to 100 mM after 48 hrs by XTT reduction assay relative to control; parameters: scale not given: the % may be the effect or the level left; method in brief: as §1
# [38] = system: Nakaseomyces glabratus; assay: Potentiation of anidulafungin-induced antibiofilm activity against Candida glabrata 18a10 at 0.1 uM to 100 mM after 48 hrs by XTT reduction assay relative to control; parameters: scale not given: the % may be the effect or the level left; method in brief: as §1
# [39] = system: Nakaseomyces glabratus; assay: Potentiation of anidulafungin-induced antibiofilm activity against Candida glabrata ATCC 15126 at 0.1 uM to 100 mM after 48 hrs by XTT reduction assay relative to control; parameters: scale not given: the % may be the effect or the level left; method in brief: as §1
# [40] = system: Candida albicans; assay: Potentiation of anidulafungin-induced antibiofilm activity against Candida albicans ATCC 24433 at 0.1 uM to 100 mM after 48 hrs by XTT reduction assay relative to control; parameters: scale not given: the % may be the effect or the level left; method in brief: as §1
MIC [3] [µM],MIC [4] [µM],MIC [5] [µM],MIC [6] [µM],MIC [7] [µM],MIC [8] [µM],MIC [9] [µM],MIC [10] [µM],MIC [11] [µM],MIC [12] [µM],MIC [13] [µM],MIC [14] [µM],MIC [15] [µM],MIC [16] [µM],MIC [17] [µM],MIC [18] [µM],MIC [19] [µM],Compound,Activity [1] [%],Activity [2] [%],fractional inhibitory concentration index (FICI) [20],also measured
100000,5000,5000,100000,5000,100000,5000,100000,20000,100000,20000,100000,40000,100000,20000,100000,40000,O=C([O-])Cc1ccccc1Nc1c(Cl)cccc1Cl.[Na+] [DICLOFENAC SODIUM],66.15,57.87,0.1,Ratio [21]: 0.05; fractional inhibitory concentration index (FICI) [22]: 0.1; Ratio [23]: 0.05; Ratio [24]: 0.05; fractional inhibitory concentration index (FICI) [25]: 0.1; fractional inhibitory concentration index (FICI) [26]: 0.3; Ratio [27]: 0.2; fractional inhibitory concentration index (FICI) [28]: 0.3; fractional inhibitory concentration index (FICI) [29]: 0.45; Ratio [30]: 0.2; fractional inhibitory concentration index (FICI) [31]: 0.3; Ratio [32]: 0.4; fractional inhibitory concentration index (FICI) [33]: 0.45; Activity [34]: 54.44%; Activity [35]: 55.33%; Activity [36]: 54.28%; Activity [37]: 57.69%; Activity [38]: 58.66%; Activity [39]: 65.96%; Activity [40]: 65.24%
1000,50,1000,1000,1000,1000,50,200,40,200,40,200,20,200,40,200,20,CC(C)Cc1ccc(C(C)C(=O)O)cc1 (stereo not given) [IBUPROFEN],59.51,56.78,0.25,Ratio [21]: 0.1; fractional inhibitory concentration index (FICI) [22]: 0.3; Ratio [23]: 0.1; Ratio [24]: 0.05; fractional inhibitory concentration index (FICI) [25]: 0.25; fractional inhibitory concentration index (FICI) [26]: 0.25; Ratio [27]: 0.2; fractional inhibitory concentration index (FICI) [28]: 0.25; fractional inhibitory concentration index (FICI) [29]: 0.3; Ratio [30]: 0.2; fractional inhibitory concentration index (FICI) [31]: 0.25; Ratio [32]: 0.1; fractional inhibitory concentration index (FICI) [33]: 0.3; Activity [34]: 57.23%; Activity [35]: 24.51%; Activity [36]: 51.31%; Activity [37]: 53.32%; Activity [38]: 62.33%; Activity [39]: 57.46%; Activity [40]: 60.14%
